Test results as given in ChEMBL document CHEMBL1944636, “Inhibition of hepatitis C virus NS5B polymerase by S-trityl-L-cysteine derivatives” (Eur J Med Chem, 2012).
Calls of active or inactive are those of the source. The calls are words filed in the database; no cut-off is given here.

Columns and labels:
[1] = tested on: Hepatitis C virus; experiment: Inhibition of HCV genotype 1b recombinant N-His-tagged NS5B Cdelta21 polymerase expressed in Escherichia coli DH5alpha using [alpha-32P]UTP at 100 uM after 60 mins by liquid scintillation counting; set-up: species or system Hepatitis C virus subtype 1b; conditions: for inhibition at 100 µM: DH5-alpha, 1 h
Procedure, shortened: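 Primer-dependent elongation with 100 ng NS5BCΔ21 in 20 mM Tris-HCl pH 7.0, 100 mM NaCl, 100 mM Na-glutamate, 1 mM MnCl₂, 0.25 μM polyrA/U₁₂, 20 μM UTP plus [α-³²P]UTP. Compound at 100 μM, 60 min at 30 °C. TCA/pyrophosphate stop, GF-B filter capture, scintillation counting. Percent of DMSO control, at least two independent measurements in duplicate.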

[2] = tested on: Hepatitis C virus; experiment: Inhibition of HCV genotype 1b recombinant N-His-tagged NS5B Cdelta21 polymerase expressed in Escherichia coli DH5alpha using [alpha-32P]UTP after 60 mins by liquid scintillation counting; set-up: species or system Hepatitis C virus subtype 1b; conditions: DH5-alpha, 1 h
Procedure, shortened: (§1)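 NS5BCΔ21 (genotype 1b, N-His, from E. coli DH5α, Ni-NTA purified), 100 ng, elongates polyrA/U₁₂ with 20 μM UTP/[α-³²P]UTP and 1 mM MnCl₂ at pH 7.0, 60 min at 30 °C. Counted on filters by scintillation. IC50 from nonlinear fits of 8–12 concentrations in duplicate, two independent experiments.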

[3] = tested on: Hepatitis C virus; experiment: Inhibition of HCV genotype 1b NS5B polymerase expressed in BHK cells at 100 uM after 42 hrs by luciferase reporter gene assay; set-up: species or system Hepatitis C virus subtype 1b
Procedure, shortened: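 Intracellular NS5B RdRp activity was read in BHK-NS5B-FRLuc reporter cells, 1 × 10⁴/well, treated 42 h with 100 μM compound or 1% DMSO at 37 °C, 5% CO2. Dual-Glo luciferase read-out; inhibition is percent reduction of Renilla-to-firefly luminescence ratio against DMSO controls. Three independent experiments in duplicate.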

[4] = Cytotoxicity against human HuH7 cells assessed as cell viability at 100 uM after 42 hrs by MTS assay; type: cell-based, Huh-7; conditions: read-out: Activity
Procedure, shortened: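 Viability of Huh7/Rep-Feo1b replicon cells was measured by colorimetric MTS read-out after 42 h with 100 μM compound. Cells were seeded at 1 × 10⁴/well, DMSO was 1.0% final, and culture was at 37 °C, 5% CO2. Values relative to DMSO controls, three independent experiments in duplicate.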

[5] = tested on: Hepatitis C virus; experiment: Antiviral activity against HCV genotype 1b infected in human HuH7/Rep-Feo1b cells assessed as inhibition of viral replication at 100 uM after 42 hrs by luciferase reporter gene assay; type: functional, Hepacivirus hominis; conditions: Huh-7, 42 h
Procedure, shortened: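 Huh7/Rep-Feo1b replicon cells (DMEM, 10% FCS, 0.5 mg/mL G418, 37 °C, 5% CO2) seeded at 1 × 10⁴/well and exposed to 100 μM compound or DMSO for 42 h, 1.0% DMSO final. Replication was read as firefly luciferase signal relative to DMSO controls. Mean of three independent experiments in duplicate.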

[6] = Cytotoxicity against hamster BHK cells assessed as cell viability at 100 uM after 42 hrs by luciferase reporter gene assay; type: cell-based, Mesocricetus auratus; conditions: read-out: Activity
Procedure, shortened: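 BHK-NS5B-FRLuc reporter cells (DMEM, 10% FBS, 1 mg/mL G418, 10 μg/mL blasticidin) were plated at 1 × 10⁴/well with 100 μM compound or 1% DMSO for 42 h. Viability was taken as firefly luciferase level versus DMSO controls using Dual-Glo read-out. Three independent experiments in duplicate.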

[7] = Inhibition of HCV NS5B polymerase; set-up: species or system Hepacivirus hominis; procedure, shortened: as §1

## CN(C)[C@@H](CSC(c1ccccc1)(c1ccccc1)c1ccccc1)C(=O)O
[1]
  inhibition at 100 µM: 17.2%

## CCCOc1ccc(C(SC[C@H](N)C(=O)O)(c2ccccc2)c2ccccc2)cc1
[1]
  inhibition at 100 µM: 14%

## N[C@H](CSC(c1ccccc1)(c1ccccc1)c1ccccc1)C(=O)O
[1]
  inhibition at 100 µM: 17%

## Cc1ccc(C(SC[C@H](N)C(=O)O)(c2ccccc2)c2ccccc2)cc1
[1]
  inhibition at 100 µM: 23.1%

## CCCCc1ccc(C(SC[C@H](N)C(=O)O)(c2ccccc2)c2ccccc2)cc1
[1]
  inhibition at 100 µM: 60%
[2]
  IC50: 39.7 µM

## NCCSC(c1ccccc1)(c1ccccc1)c1ccc2ccccc2c1
[1]
  inhibition at 100 µM: 33.3%

## CCCCCCc1ccc(C(SC[C@H](N)C(=O)O)(c2ccccc2)c2ccccc2)cc1
[1]
  inhibition at 100 µM: 16.1%

## N[C@@H](CSC(c1ccccc1)(c1ccccc1)c1ccc(Cl)cc1)C(=O)O
[1]
  inhibition at 100 µM: 28.3%

## NCCSC(c1ccccc1)(c1ccccc1)c1ccc(-c2ccccc2)cc1
[1]
  inhibition at 100 µM: 36%

## CCC(C)C(SC[C@H](N)C(=O)O)(c1ccccc1)c1ccccc1 (stereo partly drawn)
[1]
  inhibition at 100 µM: 34%

## N[C@@H](CSC(c1ccccc1)(c1ccccc1)c1ccc2ccccc2c1)C(=O)O
[1]
  inhibition at 100 µM: 14.7%

## CCCc1ccc(C(SCCN)(c2ccccc2)c2ccccc2)cc1
[1]
  inhibition at 100 µM: 27.4%

## CCc1ccc(C(SCCN)(c2ccccc2)c2ccccc2)cc1
[1]
  inhibition at 100 µM: 28.7%

## NCCSC(c1ccccc1)(c1ccccc1)c1ccc(I)cc1
[1]
  inhibition at 100 µM: 36.7%

## N[C@@H](CSC(c1ccccc1)(c1ccccc1)c1cccs1)C(=O)O
[1]
  inhibition at 100 µM: 23.4%

## CC(C)(SC(c1ccccc1)(c1ccccc1)c1ccccc1)[C@H](N)C(=O)O
[3]
  inhibition at 100 µM: 84.3%
[1]
  inhibition at 100 µM: 76.7%
[4]
  viability at 42 h, 100 µM: 74.1%
[2]
  IC50: 24.6 µM
[5]
  inhibition at 100 µM: 91.2%
[6]
  viability at 42 h, 100 µM: 100%

## Cc1ccc(C(SCCN)(c2ccccc2)c2ccccc2)cc1
[1]
  inhibition at 100 µM: 31.7%

## CCCC(SC[C@H](N)C(=O)O)(c1ccccc1)c1ccccc1
[1]
  inhibition at 100 µM: 19.1%

## CCCCCc1ccc(C(SC[C@H](N)C(=O)O)(c2ccccc2)c2ccccc2)cc1
[1]
  inhibition at 100 µM: 28.3%

## N[C@@H](CSC1(c2ccc(Cl)cc2)c2ccccc2-c2ccccc21)C(=O)O
[7]
  pIC50: 4.33

## CC(C)c1ccc(C(SC[C@H](N)C(=O)O)(c2ccccc2)c2ccccc2)cc1
[1]
  inhibition at 100 µM: 31.2%

## CCCOc1ccc(C(SC(C)(C)[C@H](N)C(=O)O)(c2ccccc2)c2ccccc2)cc1
[1]; Hepatitis C virus subtype 1b
  inhibition: inactive

## N[C@@H](CSC(c1ccccc1)(c1ccccc1)c1ccccc1)C(=O)O [S-TRITYL-L-CYSTEINE]
[1]
  inhibition at 100 µM: 12.6%

## N[C@@H](CSC(c1ccccc1)(c1ccccc1)c1ccc(C2CCCCC2)cc1)C(=O)O
[1]
  inhibition at 100 µM: 20.5%

## N[C@@H](CSC(c1ccccc1)(c1ccccc1)c1ccc(C(F)(F)F)cc1)C(=O)O
[1]
  inhibition at 100 µM: 43.5%

## N[C@@H](CSC(c1ccccc1)(c1ccccc1)c1ccc(C(=O)O)cc1)C(=O)O
[1]
  inhibition at 100 µM: 30.9%

## CCCCc1ccc(C(SC(C)(C)[C@H](N)C(=O)O)(c2ccccc2)c2ccccc2)cc1
[1]
  inhibition at 100 µM: 22%

## CSc1ccc(C(SCCN)(c2ccccc2)c2ccccc2)cc1
[1]
  inhibition at 100 µM: 24%

## CC(C)(C)c1ccc(C(SC[C@H](N)C(=O)O)(c2ccccc2)c2ccccc2)cc1
[1]
  inhibition at 100 µM: 22.6%

## CCC(CC)C(SC[C@H](N)C(=O)O)(c1ccccc1)c1ccccc1
[1]
  inhibition at 100 µM: 33.1%

## CC(C)C(SC[C@H](N)C(=O)O)(c1ccccc1)c1ccccc1
[1]
  inhibition at 100 µM: 22.5%

## N[C@@H](CSC(c1ccccc1)(c1ccccc1)c1ccc(-c2ccccc2)cc1)C(=O)O
[1]
  inhibition at 100 µM: 22.4%

## CCCc1ccc(C(SC[C@H](N)C(=O)O)(c2ccccc2)c2ccccc2)cc1
[1]
  inhibition at 100 µM: 36.9%

## N[C@@H](CSC(c1ccccc1)(c1ccccc1)c1ccc(Br)cc1)C(=O)O
[1]
  inhibition at 100 µM: 20.2%

## CCc1ccc(C(SC[C@H](N)C(=O)O)(c2ccccc2)c2ccccc2)cc1
[1]
  inhibition at 100 µM: 36.8%

## CSc1ccc(C(SC[C@H](N)C(=O)O)(c2ccccc2)c2ccccc2)cc1
[1]
  inhibition at 100 µM: 44.3%

## CC(C)(SC(c1ccccc1)(c1ccccc1)c1ccccc1)[C@@H](N)C(=O)O
[3]
  inhibition at 100 µM: 85.4%
[1]
  inhibition at 100 µM: 82.8%
[4]
  viability at 42 h, 100 µM: 72.6%
[2]
  IC50: 22.3 µM
[5]
  inhibition at 100 µM: 89.5%
[6]
  viability at 42 h, 100 µM: 100%
